ChEMBL document CHEMBL1131378, “Synthesis and endectocidal activity of novel 1-(arylsulfonyl)-1-[(trifluoromethyl)sulfonyl]methane derivatives” (J Med Chem, 1998)

Legend:
[1] = Partition coefficient (logP) (HPLC); format: physicochemical; conditions: octanol/water
Summary of the method: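 Partition coefficient measured chromatographically.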

Stomoxys calcitrans [2] = test: Insecticidal property against Stomoxys calcitrans measured as lowest concentration in bovine serum vs adult stable fly giving > 90% mortality; format: functional
Summary of the method: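 Serum titrated with compound from 100 ppm downward was soaked into dental wicks and placed in dishes with 10 chilled adult stable flies. Kept about 48 h at about 25 °C and 75–85% humidity. Percent mortality was scored at 24 and 48 h against a wick with control serum only.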

Rattus norvegicus = organism: Rattus norvegicus; test: Uncoupler concentration that reduced the respiratory control index by 50% of coupled rat liver mitochondria; format: functional
Haemonchus contortus [3] = test: The compound was tested for % reduction of Haemonchus contortus worms in gerbils dosed at 25 mg/kg.; format: functional
Summary of the method: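 Mongolian gerbils infected with H. contortus received one oral gavage at 25 mg/kg BW in DMSO/H2O. Untreated infected gerbils served as negative controls and levamisole-dosed gerbils as positive controls, three per group. Stomachs and contents were vortexed in saline, incubated at 35 °C for at least 1 h and stained with iodine. Worms were counted per gerbil and % reduction taken against the mean of infected untreated controls.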

[4] = (§1) Number of days posttreated in which >90% mortality of ASF was seen following exposure of insects to serum from sheep treated with 10 mg/kg of BW of compound by single ir injection; format: functional
Summary of the method: (§2)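 Parasitized sheep (two per compound) received a single intraruminal injection at 10 mg/kg BW in PEG 200. Blood was drawn daily for 14 days and left about 24 h to separate. Serum-soaked dental wicks were exposed to adult stable flies for 48 h, with mortality compared to a serum-only control. Days posttreatment giving >90% mortality were counted.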

[5] = The pKa value in aqueous solution.; format: physicochemical
Summary of the method: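 pKa measured in aqueous solution.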

Haemonchus contortus [6] = test: Compound was tested for % reduction of Haemonchus contortus worms in sheep dosed at 10 mg/kg by single ir injection; format: functional
Summary of the method: (§3)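 Lambs with baseline fecal egg counts on days 26–28 postinoculation randomised to groups and held in individual metabolism crates. A single 10 mg/kg BW intraruminal dose was given in PEG 200. Fecal EPG was measured daily. Total H. contortus worm counts were used to calculate % reduction as (TWC control − TWC treated)/TWC control × 100, against untreated controls.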

Haemonchus contortus [7] = test: The compound was tested for % Reduction of Haemonchus contortus worms in sheep dosed at 10 mg/kg by single ir injection; format: functional; summary of the method: as §3
Stomoxys calcitrans [8] = test: as §1; format: functional; summary of the method: as §2

CC(S(=O)(=O)c1ccc(OC(F)(F)F)cc1)S(=O)(=O)C(F)(F)F (stereo not drawn)
logP [1]: 3
ASF (Stomoxys calcitrans [2]): 25 p.p.m.
IC50 (Rattus norvegicus): 710 µM
Reduction (Haemonchus contortus [3]): 100%
Days [4]: 6
pKa [5]: 6.2
Reduction (Haemonchus contortus [6]): 100%

Cc1ccc(S(=O)(=O)CS(=O)(=O)C(F)(F)F)cc1
ASF (Stomoxys calcitrans [2]): >100 p.p.m.

O=S(=O)(CS(=O)(=O)C(F)(F)F)c1ccc(Cl)cc1Cl
ASF (Stomoxys calcitrans [2]): >100 p.p.m.

CCC(S(=O)(=O)c1ccc(Cl)cc1)S(=O)(=O)C(F)(F)F (stereo not drawn)
ASF (Stomoxys calcitrans [2]): 50 p.p.m.

O=S(=O)(c1ccc(OC(F)(F)F)cc1)C(CSc1ccc(OC(F)(F)F)cc1)S(=O)(=O)C(F)(F)F (stereo not drawn)
ASF (Stomoxys calcitrans [2]): 50 p.p.m.

CSC(S(=O)(=O)c1ccc(Cl)cc1)S(=O)(=O)C(F)(F)F (stereo not drawn)
ASF (Stomoxys calcitrans [2]): >100 p.p.m.

O=S(=O)(CS(=O)(=O)C(F)(F)F)c1cc(C(F)(F)F)cc(C(F)(F)F)c1
ASF (Stomoxys calcitrans [2]): 50 p.p.m.

O=S(=O)(CS(=O)(=O)C(F)(F)F)c1ccc(Cl)c(Cl)c1
logP [1]: 1.7
ASF (Stomoxys calcitrans [2]): >100 p.p.m.
IC50 (Rattus norvegicus): 3990 µM
Reduction (Haemonchus contortus [3]): 100%
Reduction (Haemonchus contortus [7]): 100%
Days (Stomoxys calcitrans [8]): 1
pKa [5]: 4

O=S(=O)(c1ccc(OC(F)(F)F)cc1)C(CSc1ccc(F)cc1)S(=O)(=O)C(F)(F)F (stereo not drawn)
ASF (Stomoxys calcitrans [2]): 50 p.p.m.
Reduction (Haemonchus contortus [3]): 100%
Days [4]: 6
Reduction (Haemonchus contortus [6]): 100%

O=S(=O)(CS(=O)(=O)C(F)(F)F)c1ccccc1
ASF (Stomoxys calcitrans [2]): 50 p.p.m.

O=S(=O)(c1ccc(Cl)c(Cl)c1)C(Cc1ccc(C(F)(F)F)cc1)S(=O)(=O)C(F)(F)F (stereo not drawn)
ASF (Stomoxys calcitrans [2]): 100 p.p.m.

O=S(=O)(CS(=O)(=O)C(F)(F)C(F)(F)C(F)(F)C(F)(F)F)c1ccc(OC(F)(F)F)cc1
ASF (Stomoxys calcitrans [2]): 25 p.p.m.

O=S(=O)(CS(=O)(=O)C(F)(F)F)c1ccc(SC(F)(F)C(F)F)c(Cl)c1
ASF (Stomoxys calcitrans [2]): >100 p.p.m.

O=S(=O)(CS(=O)(=O)C(F)(F)F)c1ccc(NS(=O)(=O)C(F)(F)F)cc1
ASF (Stomoxys calcitrans [2]): 100 p.p.m.

CC(C)(C)c1ccc(S(=O)(=O)CS(=O)(=O)C(F)(F)F)cc1
logP [1]: 2.4
ASF (Stomoxys calcitrans [2]): >100 p.p.m.
IC50 (Rattus norvegicus): 2800 µM
pKa [5]: 5.1

O=S(=O)(CS(=O)(=O)C(F)(F)F)c1ccc(F)cc1
logP [1]: 1.3
ASF (Stomoxys calcitrans [2]): 100 p.p.m.
IC50 (Rattus norvegicus): 3150 µM
pKa [5]: 4.6

O=S(=O)(CS(=O)(=O)C(F)(F)F)c1ccc(OC(F)(F)F)cc1
logP [1]: 2.2
ASF (Stomoxys calcitrans [2]): 25 p.p.m.
IC50 (Rattus norvegicus): 2950 µM
Reduction (Haemonchus contortus [3]): 100%
Days [4]: 10
pKa [5]: 4.1
Reduction (Haemonchus contortus [6]): 100%

FC(F)(F)Oc1ccc(SCSC(F)(F)F)cc1
ASF (Stomoxys calcitrans [2]): >100 p.p.m.

CC(S(=O)(=O)c1ccc(Cl)c(Cl)c1)S(=O)(=O)C(F)(F)F (stereo not drawn)
ASF (Stomoxys calcitrans [2]): 25 p.p.m.

O=S(=O)(CS(=O)(=O)C(F)(F)F)c1cccc(C(F)(F)F)c1
ASF (Stomoxys calcitrans [2]): >100 p.p.m.

O=S(=O)(CS(=O)(=O)C(F)(F)F)c1ccc(SC(F)(F)C(F)F)cc1
ASF (Stomoxys calcitrans [2]): >100 p.p.m.

O=S(=O)(CS(=O)(=O)C(F)(F)F)c1ccc(F)c(Cl)c1
ASF (Stomoxys calcitrans [2]): 100 p.p.m.

O=S(=O)(c1ccc(OC(F)(F)F)cc1)C(CSc1cccc(F)c1)S(=O)(=O)C(F)(F)F (stereo not drawn)
ASF (Stomoxys calcitrans [2]): 50 p.p.m.

O=S(=O)(CS(=O)(=O)C(F)(F)F)c1ccc(Cl)cc1
logP [1]: 1.9
ASF (Stomoxys calcitrans [2]): 50 p.p.m.
IC50 (Rattus norvegicus): 4000 µM
Reduction (Haemonchus contortus [3]): 100%
Reduction (Haemonchus contortus [7]): 100%
Days (Stomoxys calcitrans [8]): 3
pKa [5]: 4.4

O=S(=O)(CS(=O)(=O)C(F)(F)F)c1ccc(C(F)(F)F)cc1
logP [1]: 1
ASF (Stomoxys calcitrans [2]): 50 p.p.m.
IC50 (Rattus norvegicus): 5400 µM
Reduction (Haemonchus contortus [3]): 100%
Days [4]: 0
pKa [5]: 4
Reduction (Haemonchus contortus [6]): 100%

CC(C)(C)Sc1ccc(S(=O)(=O)CS(=O)(=O)C(F)(F)F)cc1
ASF (Stomoxys calcitrans [2]): >100 p.p.m.

O=S(=O)(CS(=O)(=O)C(F)(F)F)c1ccc(O)cc1
ASF (Stomoxys calcitrans [2]): >100 p.p.m.

O=S(=O)(CS(=O)(=O)C(F)(F)F)c1c(Cl)cccc1Cl
ASF (Stomoxys calcitrans [2]): >100 p.p.m.

CS(=O)(=O)Oc1ccc(S(=O)(=O)CS(=O)(=O)C(F)(F)F)cc1
ASF (Stomoxys calcitrans [2]): >100 p.p.m.

O=[N+]([O-])c1ccc(S(=O)(=O)CS(=O)(=O)C(F)(F)F)cc1
ASF (Stomoxys calcitrans [2]): >100 p.p.m.

O=S(=O)(CS(=O)(=O)C(F)(F)F)c1ccc(OS(=O)(=O)C(F)(F)F)cc1
ASF (Stomoxys calcitrans [2]): 100 p.p.m.

N#Cc1ccc(S(=O)(=O)CS(=O)(=O)C(F)(F)F)cc1
ASF (Stomoxys calcitrans [2]): >100 p.p.m.

COc1ccc(S(=O)(=O)CS(=O)(=O)C(F)(F)F)cc1
ASF (Stomoxys calcitrans [2]): >100 p.p.m.

O=S(=O)(c1ccc(OC(F)(F)F)cc1)C(CSc1ccc(Cl)cc1)S(=O)(=O)C(F)(F)F (stereo not drawn)
ASF (Stomoxys calcitrans [2]): 50 p.p.m.

O=S(=O)(CS(=O)(=O)C(F)(F)F)c1ccc(Br)cc1
ASF (Stomoxys calcitrans [2]): 25 p.p.m.

O=S(=O)(c1ccc(Cl)cc1)C(Cc1ccccc1)S(=O)(=O)C(F)(F)F (stereo not drawn)
ASF (Stomoxys calcitrans [2]): >100 p.p.m.

CC(S(=O)(=O)c1ccc(Cl)cc1)S(=O)(=O)C(F)(F)F (stereo not drawn)
ASF (Stomoxys calcitrans [2]): 50 p.p.m.

O=S(=O)(c1ccc(OC(F)(F)F)cc1)C(Cl)(Cl)S(=O)(=O)C(F)(F)F
ASF (Stomoxys calcitrans [2]): >100 p.p.m.

O=S(=O)(CS(=O)(=O)C(F)(F)F)c1ccccc1Cl
ASF (Stomoxys calcitrans [2]): >100 p.p.m.

O=S(=O)(CS(=O)(=O)C(F)(F)F)c1ccc(OC(F)(F)C(F)F)cc1
ASF (Stomoxys calcitrans [2]): 25 p.p.m.

O=[N+]([O-])c1ccc(O)c([N+](=O)[O-])c1 [2,4-DINITROPHENOL]
logP [1]: 1.5
IC50 (Rattus norvegicus): 1000 µM
pKa [5]: 4.6

Cc1cc(C(C#N)c2ccc(Cl)cc2)c(Cl)cc1NC(=O)c1cc(I)cc(I)c1O (stereo not drawn) [CLOSANTEL]
IC50 (Rattus norvegicus): 927 µM
